Experimental data: PubChem BioAssay AID1496 (Sanford-Burnham Center for Chemical Genomics, 2009)
Hit rate of the full screen: of about 220,000 compounds, about 990 (0.45%) were called active.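 The calls were made as follows: active = inhibition over about 50% at 20 µM in the single-dose screen (limit read from the data); inactive = the rest.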 What follows is part of a selection rich in actives, with near analogues and random picks from the rest.

Each molecule was assayed against Runt-related transcription factor 1 (Homo sapiens) + Core-binding factor subunit beta (Homo sapiens) (UniProt Q01196+Q13951) (assay: inhibitors of RUNX1 Runt–CBFb binding, primary screen, biochemical, FRET, Cerulean-Runt, Venus-CBFb, uHTS (AID 1496;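 also: 0% = DMSO wells and 100% = excess unlabeled CBFb competitor control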)). Conditions: Cerulean-Runt/Venus-CBFb FRET ratio 530/480, 1 h; at 20 µM; active compounds read high.
Procedure, shortened: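 Schedule: protein complex preformed 1 h, compound exposure 1 h, room temperature, dark; test system: Cerulean-labeled Runt domain protein; amount: 100 nM per protein; buffer or medium: Tris 50 mM pH 7.5, KCl, K2SO4, 0.01% BSA; read-out: loss of energy transfer signal; detection: FRET fluorescence; controls: 5 µM unlabeled CBFb as full-inhibition high control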

Sequence of Runt-related transcription factor 1 (Homo sapiens) + Core-binding factor subunit beta (Homo sapiens) (Q01196 whole entry, looked up, the tested form may be a part): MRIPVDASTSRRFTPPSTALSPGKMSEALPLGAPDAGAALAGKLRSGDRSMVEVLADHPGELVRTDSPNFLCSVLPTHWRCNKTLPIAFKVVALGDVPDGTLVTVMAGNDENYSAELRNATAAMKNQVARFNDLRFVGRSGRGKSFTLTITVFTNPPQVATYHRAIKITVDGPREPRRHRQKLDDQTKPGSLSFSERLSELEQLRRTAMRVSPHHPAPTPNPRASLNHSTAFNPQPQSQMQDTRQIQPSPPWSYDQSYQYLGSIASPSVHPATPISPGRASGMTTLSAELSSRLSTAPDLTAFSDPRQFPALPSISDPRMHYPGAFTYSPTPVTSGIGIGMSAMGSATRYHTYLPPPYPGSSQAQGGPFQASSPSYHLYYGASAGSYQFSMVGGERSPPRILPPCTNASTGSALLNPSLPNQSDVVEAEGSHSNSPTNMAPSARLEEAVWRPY
Sequence of Runt-related transcription factor 1 (Homo sapiens) + Core-binding factor subunit beta (Homo sapiens) (Q13951 whole entry, looked up, the tested form may be a part): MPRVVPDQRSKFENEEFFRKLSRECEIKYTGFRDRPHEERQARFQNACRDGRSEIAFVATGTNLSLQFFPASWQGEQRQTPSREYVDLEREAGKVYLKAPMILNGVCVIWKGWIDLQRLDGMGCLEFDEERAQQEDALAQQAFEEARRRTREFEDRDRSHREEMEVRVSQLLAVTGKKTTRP

inhibition, inactive:
OC(c1nc2ccccc2[nH]1)C(O)C(O)C(O)c1nc2ccccc2[nH]1 (centres undefined) -0.4%
CC(C)c1c(O)nc(SCCOc2ccc(Cl)cc2)[nH]c1=O 0.6%
Cc1cc2nc3c(=O)n(Cc4ccccc4)c(=O)[nH]c3nc2cc1N -281%
CCCCN1C(=O)/C(=C/C=C2/C=Cc3ccccc3N2CC)SC1=S 27.9%
Cc1cccc(N2C(=O)CC(SC(N)=Nc3ccccc3)C2=O)c1 (centres undefined) -1.7%
O=C(CNCc1cccs1)Nc1cc(S(=O)(=O)N2CCCC2)ccc1Cl 4.6%
CC1=NNC(=O)C1CCC(=O)N/N=C(\C)c1ccc(Cl)cc1 (centres undefined) -1.6%
COc1ccc(Nc2cc(=O)n(-c3ccccc3)c3c2c(=O)n(C)c(=O)n3C)cc1 -0.7%
CCc1nc(NCCO)c(C#N)c2c1CCCC2 -0.2%
CCOC(=O)Cc1csc(NC(=O)COc2ccc3c(C)cc(=O)oc3c2)n1 1.8%
O=C1CSC(=S)N1/N=C/c1ccc(O)c([N+](=O)[O-])c1 26.4%
Cc1cccc(N2C(=O)c3cccnc3C2=O)c1 -2.4%
CCOC(=O)c1sc(=S)n(-c2cccc(OC)c2)c1N 34%
CCOc1cccc(/C=N/NC(=S)NCCN2CCOCC2)c1O -15.6%
Cc1ccc(-c2cn3cc(C)ccc3n2)cc1 -4.5%
Cc1ccc(S(=O)(=O)Nc2ccc3ncccc3c2)cc1 -1.3%
CCC1=C(C(=O)OC)C(c2cc(OC)ccc2OC)C(C#N)=C(N)O1 (centres undefined) 2%
O=C(NCc1ccco1)C1CCCN(S(=O)(=O)c2cnc[nH]2)C1 (centres undefined) 1.5%
CCCC(=O)N1c2ccccc2NC2=C(C(=O)CCC2)C1c1ccc(F)cc1 (centres undefined) -0.4%
CCn1c(=N)c(S(=O)(=O)c2ccc(F)cc2)cc2c(=O)n3ccccc3nc21 10.5%
Cc1ccc(S(=O)(=O)c2c(N)n(C)c3nc4ccccc4nc23)cc1 7.1%
CCCC(=O)Nc1nnc(-c2ccccc2)o1 0.1%
CC(C)Cn1c(N)c(C(=O)NCc2cccs2)c2nc3ccccc3nc21 16.3%
COc1ccc(CCNC(=O)Cn2c(=O)n(CC3CCCO3)c(=O)c3ccccc32)cc1OC (centres undefined) -0.8%
CCOc1ccc(C(=O)NCCCN2CCCC2=O)cc1 1%
COCCCn1c2nc3ccccc3nc2c2c(=O)n(Cc3ccc(Cl)cc3)c(C)nc21 0.1%
O=C(NCC1CCCO1)c1cc(-c2ccccc2)nc2ccccc12 (centres undefined) 1.5%
COC(=O)c1cc(NC(=O)c2ccco2)ccc1N1CCOCC1 0.9%
Cc1ccc(NS(=O)(=O)c2ccc(N/N=C/c3ccccc3OCC(=O)O)c([N+](=O)[O-])c2)c(C)c1 -12.7%
CCn1cnc2scc(-c3ccc(C)c(C)c3)c2c1=O 0.4%
Cn1c(C(=O)O)ccc1S(=O)(=O)N(Cc1ccccc1)Cc1ccccc1 0.9%
O=C(O)/C=C/c1ccc2c(c1)OCCO2 1.9%
CC(/C=C/c1ccco1)=N/NC(=O)C1COc2ccccc2O1 (centres undefined) 2.3%
S=C(NNC(=S)NC1CC2CCC1C2)NC1CC2C=CC1C2 (centres undefined) 11.8%
COC(=O)c1ccc(COc2cc([N+](=O)[O-])cc3cccnc23)cc1 -0.8%
Cc1cc(C)c(C#N)c(SCc2[nH]nc3c2C(c2ccccc2)C(C#N)=C(N)O3)n1 (centres undefined) -1.5%
COc1ccc(/C=C2\N=C3CCCN3C2=O)cc1 1.1%
CC(C)(C)c1nnc(NC(=O)C2c3ccccc3Oc3ccccc32)s1 21%

inhibition, active:
CNC(=O)c1cc2c(ccc3ccccc32)oc1=N 108%
CCCN1C2=C(C(=O)CCC2)C(c2ccc(O)c(Br)c2)C2=C1CCCC2=O 53.1%
COc1ccc(C2C(C#N)=C(N)Oc3cc(N)ccc32)cc1OC (centres undefined) 77.7%
O=c1oc2c(CN3CCCCC3)c(O)ccc2c2c1CCCCC2 72.8%
COc1ccc(CNC(=O)c2cc3c(=O)n4ccccc4nc3n(CC3CCCO3)c2=N)cc1 (centres undefined) 85.6%
CCCCN(CCCC)CC(O)Cn1c2ccccc2c(=O)c2ccccc21 (centres undefined) 80.3%
CCCS(=O)(=O)N1CCCC(C(=O)NCc2ccco2)C1 (centres undefined) 71.8%
COCC(C)OC(=O)c1c(N)n(CCCN2CCOCC2)c2nc3ccccc3nc12 (centres undefined) 67.9%
N#CC1=C(N)Oc2cc(O)ccc2C1C1CCCCC1 (centres undefined) 50.9%
CCc1cccc2c(C=C(C#N)C#N)cn(CC(=O)N3CCCCC3)c12 91.4%
N#Cc1c(N)n(CCOC(=O)c2ccc(Cl)cc2)c2nc3ccccc3nc12 59%
